Results taken from ChEMBL document CHEMBL1158991, “Cytotoxic and antimalarial constituents of the roots of Eurycoma longifolia” (J Nat Prod, 1991).
In brackets after ≈: the same amount, converted by molar mass. Blank lines part the entries; values can stand above or below the compound they belong to.

Experiments:
[1] = system: KB; experiment: Cytotoxicity against human KB cells; type: functional; conditions: read-out: ED50 (the source's name)
[2] = Cytotoxicity against human lung cancer cells; type: functional; conditions: Cancer cell lines, read-out: ED50 (the source's name)
[3] = Cytotoxicity against human colon cancer cells; type: functional; conditions: Cancer cell lines, read-out: ED50 (the source's name)
[4] = Cytotoxicity against human KBV1 cells; type: functional; conditions: KB-V1, read-out: ED50 (the source's name)
[5] = Cytotoxicity against human breast cancer cells; type: functional; conditions: Cancer cell lines, read-out: ED50 (the source's name)
[6] = system: P388; experiment: Cytotoxicity against mouse P388 cells; type: functional; conditions: read-out: ED50 (the source's name)
[7] = Cytotoxicity against human fibrosarcoma cells; type: functional; conditions: Fibrosarcoma cell, read-out: ED50 (the source's name)
[8] = Cytotoxicity against human melanoma cells; type: functional; conditions: Melanoma cell, read-out: ED50 (the source's name)
[9] = system: Plasmodium falciparum; experiment: Antimalarial activity against Plasmodium falciparum W2 in human erythrocytes after 24 hrs by [3H]hypoxanthine uptake; type: functional, organism-based
Summary of the method: (§1)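 P. falciparum (D-6 chloroquine-sensitive, W-2 chloroquine-resistant) kept in type A+ human erythrocytes, RPMI-1640 with 32 mM NaHCO3, 35 mM HEPES and 10% heat-inactivated A+ plasma, 5% O2/5% CO2/90% N2, 37°. Assay: 0.5–1.0% parasitemia, 1.0% hematocrit, triplicates over 7-5000 ng/ml, 24 h. Then 0.5 µCi [3H]-hypoxanthine added for a further 18-24 h. Uninfected-cell dpm subtracted. IC50 by linear regression.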

[10] = system: Plasmodium falciparum; experiment: Antimalarial activity against Plasmodium falciparum D6 in human erythrocytes after 24 hrs by [3H]hypoxanthine uptake; type: functional, organism-based; summary of the method: as §1

SMILES: O=c1ccc2nccc3c4ccc(O)cc4n1c23
EC50 [1]: 2 µg/mL (≈ 8.47 µM) | EC50 [2]: 3.8 µg/mL (≈ 16.1 µM) | EC50 [3]: 4.8 µg/mL (≈ 20.3 µM) | EC50 [4]: > 20 µg/mL | EC50 [5]: 2.6 µg/mL (≈ 11 µM) | EC50 [6]: 1.5 µg/mL (≈ 6.35 µM) | EC50 [7]: 3.5 µg/mL (≈ 14.8 µM) | EC50 [8]: 5.4 µg/mL (≈ 22.9 µM)

SMILES: COc1ccc2c3cc[n+]([O-])c4ccc(=O)n(c2c1)c34
EC50 [1]: 3.8 µg/mL (≈ 14.3 µM) | EC50 [2]: 5.2 µg/mL (≈ 19.5 µM) | EC50 [3]: 8.1 µg/mL (≈ 30.4 µM) | EC50 [4]: > 20 µg/mL | EC50 [5]: 6 µg/mL (≈ 22.5 µM) | EC50 [6]: 11.7 µg/mL (≈ 43.9 µM) | EC50 [7]: 4.5 µg/mL (≈ 16.9 µM) | EC50 [8]: 6.5 µg/mL (≈ 24.4 µM)

SMILES: O=c1ccc2c3c(cc[n+]2[O-])c2ccc(O)cc2n13
EC50 [1]: 4.8 µg/mL (≈ 19 µM) | EC50 [2]: 5.1 µg/mL (≈ 20.2 µM) | EC50 [3]: 7.5 µg/mL (≈ 29.7 µM) | EC50 [4]: > 20 µg/mL | EC50 [5]: 3.5 µg/mL (≈ 13.9 µM) | EC50 [6]: 12 µg/mL (≈ 47.6 µM) | EC50 [7]: 4.9 µg/mL (≈ 19.4 µM) | EC50 [8]: 7 µg/mL (≈ 27.8 µM)

SMILES: COc1ccc2c3ccnc4ccc(=O)n(c2c1)c43
EC50 [6]: 1.4 µg/mL (≈ 5.59 µM)

IC50 [9]: 2.98 µg/mL (≈ 11 µM) | IC50 [10]: 3.14 µg/mL (≈ 11.6 µM)
SMILES: COc1ccc2c(c1)[nH]c1c(CCC(=O)O)nccc12

SMILES: C[C@@H]1CC[C@H]2[C@@H](C)C(=O)O[C@@H]3O[C@@]4(C)CC[C@@H]1[C@]32OO4 [ARTEMISININ]
IC50 [9]: 0.0018 µg/mL (≈ 0.00638 µM) | IC50 [10]: 0.0027 µg/mL (≈ 0.00956 µM)

SMILES: C=C1[C@@H](O)[C@@]2(O)OC[C@]34[C@H]2[C@@]2(C)[C@H](O)C(=O)C=C(C)[C@@H]2C[C@H]3OC(=O)[C@H](O)[C@@]14O [EURYCOMANONE]
EC50 [1]: 1.9 µg/mL (≈ 4.65 µM) | EC50 [2]: 14.3 µg/mL (≈ 35 µM) | EC50 [3]: 1.2 µg/mL (≈ 2.94 µM) | EC50 [4]: 0.8 µg/mL (≈ 1.96 µM) | EC50 [5]: 1.1 µg/mL (≈ 2.69 µM) | EC50 [6]: > 20 µg/mL | EC50 [7]: 0.2 µg/mL (≈ 0.49 µM) | IC50 [9]: 0.0481 µg/mL (≈ 0.118 µM) | EC50 [8]: 8.2 µg/mL (≈ 20.1 µM) | IC50 [10]: 0.0477 µg/mL (≈ 0.117 µM)

SMILES: OC(c1cc(C(F)(F)F)nc2c(C(F)(F)F)cccc12)C1CCCCN1 (configuration not stated) [MEFLOQUINE]
IC50 [10]: 0.0095 µg/mL (≈ 0.0251 µM)

SMILES: C=C[C@H]1CN2CC[C@H]1C[C@H]2[C@H](O)c1ccnc2ccc(OC)cc12 [QUININE]
IC50 [9]: 0.114 µg/mL (≈ 0.353 µM) | IC50 [10]: 0.0194 µg/mL (≈ 0.0598 µM)
